# From PubChem
# ZTA counter: counter-screen for EBNA-1 inhibitors: inhibitors of Epstein-Barr virus ZTA. P03206. ZTA-DNA binding, fluorescence polarization. inhibition, % at 11 µM. 320,000 tested, 0.15% active; in the data active means inhibition above about 33%
# procasp3 activ: activates human procaspase-3. P42574. recombinant procaspase-3 D3A, Ac-DEVD-pNA absorbance 405 nm. activation, % at 8.5 µM. 330,000 tested, 0.11% active;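 active means activation above the mean of all tested compounds plus 3 SD, cut at about 21% in these data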;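 further: 0% = DMSO alone and 100% = DMSO wells spiked with extra 5 µM PC-3 D3A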
# Target sequence (P42574 whole entry D9A/D28A/D175A): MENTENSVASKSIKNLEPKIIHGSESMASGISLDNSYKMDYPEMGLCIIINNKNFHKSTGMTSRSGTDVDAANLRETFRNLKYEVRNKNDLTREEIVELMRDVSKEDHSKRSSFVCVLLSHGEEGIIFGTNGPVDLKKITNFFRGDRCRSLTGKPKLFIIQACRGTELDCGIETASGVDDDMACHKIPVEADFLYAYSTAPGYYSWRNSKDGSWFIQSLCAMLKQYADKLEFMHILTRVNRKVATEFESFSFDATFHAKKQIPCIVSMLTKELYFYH
#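 Assay system – Procaspase-3 D3A mutant, all three cleavage aspartates alanine · Controls – DMSO-only low control, 5 µM PC-3 D3A high control · Schedule – 1 h compound preincubation, 2 h substrate hydrolysis at 25 °C · Signal – 405 nm absorbance of p-nitroaniline, reads at 0 and 120 min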
# proCasp7 act: counter-screen for procaspase-3 activators: activators of human procaspase-7 | recombinant procaspase-7, Ac-DEVD-pNA absorbance 405 nm; D23A/D198A/D206A triple mutant, cannot self-cleave; scale: DMSO 0, 5 µM enzyme 100 | activation, % at 8.5 µM | 330,000 tested, 0.093% active | AID 463210;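 active means percent activation above the screen-wide mean plus 3 SD, cut at about 25% in these data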
#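 Material: Procaspase-7 triple mutant (PC-7 D3A) | Quantity: 2 µM procaspase-7 mutant as dispensed | Reagent: DEVD-pNA substrate | Times: 1 h preincubation, 2 h reaction | Technique: 405 nm absorbance of p-nitroaniline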
# Apaf-1 inh: human Apaf-1 inhibition | O14727 | reconstituted apoptosome caspase-3 activity, DEVD-Rh110 fluorescence | inhibition, % at 20 µM | 330,000 tested, 0.71% active | AID 489030; active means inhibition of at least 40% at 20 µM;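 further: plate controls were DMSO wells for no effect and DEVD-CHO caspase inhibitor wells for full effect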
#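 Medium: Hepes buffer, pH 7.5 / System: biochemical Apaf-1 apoptosome reconstitution / Measured by: Rh110 fluorescence, excitation 480 nm, emission 540 nm / Times: compound with Apaf-1, dATP, procaspase-3 30 min, then 50 min reaction, room temperature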
# EBNA-1 inh: blocks EBNA-1 binding to DNA | 300,000 tested, 0.34% active | inhibition, % at 14.8 µM | EBNA-1 DNA binding, fluorescence polarization | AID 1950; in the data active means inhibition above about 28%
# GSTO1 counter: counter-screen for RBBP9 inhibitors: inhibitors of human GSTO1 | 300,000 tested, 1.1% active | recombinant GSTO1, activity-based probe fluorescence polarization | AID 1974 | inhibition, % at 5.96 µM | P78417;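 active means inhibition above the campaign mean inhibition plus 3 SD, cut at about 35% in these data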;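 further: 0% = GSTO1-1 with DMSO and 100% = wells lacking GSTO1-1 enzyme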
# Target sequence (P78417 whole entry, looked up): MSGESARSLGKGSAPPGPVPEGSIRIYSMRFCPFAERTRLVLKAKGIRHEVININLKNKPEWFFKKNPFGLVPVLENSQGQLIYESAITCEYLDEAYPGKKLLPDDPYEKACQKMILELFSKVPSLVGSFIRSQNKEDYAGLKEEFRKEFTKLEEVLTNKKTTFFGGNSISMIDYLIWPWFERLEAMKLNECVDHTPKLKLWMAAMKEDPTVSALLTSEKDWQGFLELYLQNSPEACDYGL
# GSTO1 confirm: confirmation of human GSTO1 inhibitors; shares compounds with GSTO1 counter; recombinant GSTO1, probe fluorescence polarization; inhibition, % at 5.96 µM; 2,400 tested, 54% active; AID 2176;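 active means inhibition above the primary screen's cutoff, its mean inhibition plus 3 SD, cut at about 35% in these data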;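 further: loss of polarization as inhibitors block binding of rhodamine sulfonate ester activity probe; 0% = GSTO1 with DMSO and 100% = wells lacking GSTO1 enzyme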
# Apaf-1 inh conf: Apaf-1 inhibition, single-dose confirmed; AID 504614; inhibition, % at 20 µM; reconstituted apoptosome, caspase-3 DEVD-Rh110 fluorescence; 1,800 tested, 25% active; shares compounds with Apaf-1 inh;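 active means mean inhibition of at least 40% at 20 µM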;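 further: plate controls were DMSO wells for no effect and DEVD-CHO caspase inhibitor control wells for full effect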
# Rh110 quench: interferes with Rh110 fluorescence, flagging false Apaf-1 inhibitors. 1,800 tested, under 10 active. Rh110 fluorescence interference, quenched caspase reaction. shares compounds with Apaf-1 inh. activation (fluorescence interference), % at 20 µM. AID 504615;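 active means signal rise of 40% or more at 20 µM, treated as a fluorescence artifact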
# Apaf1 inh interf: Apaf-1 inhibitor counter-screen fluorescence artifact | 460 tested, under 10 active | fluorescence interference counterscreen, Apaf-1 assay format | IC50, µM | shares compounds with Apaf-1 inh; call rule not given here
# * hit, by the source's call; . = no result given; + = active, no number. Most compounds without a hit are left out; they make up all but 1.8% or so of the library.
SMILES,ZTA counter,procasp3 activ,proCasp7 act,Apaf-1 inh,EBNA-1 inh,GSTO1 counter,GSTO1 confirm,Apaf-1 inh conf,Rh110 quench,Apaf1 inh interf
COc1ccc2ccc(=O)oc2c1CC(=O)C(C)C,.,0,5,-9,.,.,.,.,.,.
CC1(C)CNc2cc(N)ccc2S1,-11,0,-2,50*,3,39*,28,70*,8,>100
CCN(C(=O)COC(=O)CNC(=O)C1CCCCC1)c1ccccc1,.,.,.,-9,.,.,.,.,.,.
O=C1C=C(N2CCCCC2)c2ccccc2C1=O,33,-3,-3,98*,-3,91*,88*,100*,3,>100
CC(=O)c1sc(NC(=O)CN2C(=O)C3CCCCC3C2=O)nc1-c1ccccc1 (configuration not stated),2,9,-7,-9,.,.,.,.,.,.
O=C(c1cnn2c(C(F)F)cc(-c3ccccc3)nc12)N1CCN(Cc2ccc3c(c2)OCO3)CC1,11,4,6,29,-4,0,.,.,.,.
C=CCN(CC=C)Cc1c(O)ccc2c1oc(=O)c1ccccc12,18,-24,-24,47*,-6,55*,29,41*,3,>100
CC(C)n1cc(CN2CCC(Oc3ccc(C(=O)N4CCCCC4)cc3)CC2)cn1,.,.,.,-7,.,.,.,.,.,.
Oc1ccc(/C=N/N2CCCCC2)c(O)c1O,-6,-21,-26,70*,-18,46*,14,19,3,.
Cc1ccc(S(=O)(=O)N2CCN(C)CC2)c2nsnc12,-3,-1,7,7,-18,4,.,.,.,.
CCC(=O)Nc1cc(ON=C(C)C)cc([N+](=O)[O-])c1,19,1,-4,.,0,-3,.,.,.,.
CCc1ccc(S(=O)(=O)/N=C2\C=C(Nc3cccc(C(=O)O)c3)C(=O)c3ccccc32)cc1,20,-5,-10,91*,-5,98*,92*,90*,10,>100
COc1ccc(-c2csc(NC(=S)NC(=O)c3cccs3)n2)cc1OC,.,.,.,23,.,.,.,.,.,.
O/C=c1\ccc2cccc3nc(C(F)(F)F)nc1c23,10,-4,-12,79*,-12,64*,76*,86*,-40,20*
CC(C)(C)N1C(=O)Cc2c1nc(N)c1c(N)nc(N3CCCCC3CO)c(C#N)c21 (configuration not stated),-7,-9,-25,99*,-3,91*,88*,21,3,.
O=C1NC(=S)N/C1=C/c1cc2c(cc1[N+](=O)[O-])OCO2,3,1,-11,88*,4,83*,34,81*,1,>100
CC1(C)CC(=O)C(C=Nc2ccc(O)c(N=CC3=C(O)CC(C)(C)CC3=O)c2)=C(O)C1,-14,-19,-28,47*,2,85*,67*,17,1,.
Cc1ccc(C(NC(=O)Nc2ccccn2)C(Cl)(Cl)Cl)cc1F (configuration not stated),-1,0,-2,36,-16,0,.,.,.,.
CC1(c2ccccc2)NC(=O)N(CC(=O)N(c2ccccc2)C2CCS(=O)(=O)C2)C1=O (configuration not stated),.,-2,-6,3,.,.,.,.,.,.
O=C1C(=O)c2ccc(-c3ccccc3)cc2-c2ccccc21,6,-13,5,98*,-6,87*,91*,100*,8,>100
CCN(CC)c1ccc(N=Cc2ccc([N+](=O)[O-])o2)cc1,+,-20,-30,56*,+,73*,10,27,10,.
COc1ccc(CCn2c(N)c(C(=O)NCc3ccco3)c3nc4ccccc4nc32)cc1OC,-11,14,-9,63*,6,52*,0,16,3,.
CS(=O)(=O)c1ccc(C(=O)NNC(=O)c2ccccc2-n2cccc2)cc1,-9,12,8,-3,.,.,.,.,.,.
O=c1c(C=NCCCn2ccnc2)c(-c2ccccc2)[nH]n1-c1nc2ccccc2s1,-4,0,-4,4,-1,-20,.,.,.,.
Nc1nnc2c(n1)CCCC2,-1,-9,-23,83*,-2,67*,10,72*,-27,>100
SMILES,ZTA counter,procasp3 activ,proCasp7 act,Apaf-1 inh,EBNA-1 inh,GSTO1 counter,GSTO1 confirm,Apaf-1 inh conf,Rh110 quench,Apaf1 inh interf
O=S(=O)(c1ccc2ccccc2c1)N1CCOCC1,1,-2,-3,0,-11,-1,.,.,.,.
COC(=O)CCCC1=CC2=C(c3ccccc3)C(=O)C(C)(OC(=O)C3CCCC3)C(=O)C2=CN1CC(C)C (configuration not stated),2,5,3,41*,2,52*,6,19,4,.
CC(C)CCn1c(N)c(S(=O)(=O)c2cccs2)c2nc3ccccc3nc21,-11,-7,-26,51*,-1,57*,-7,28,2,.
O=[N+]([O-])c1c(NCCO)cc(N2CCC3(CC2)OCCO3)c2nonc12,5,-3,-16,-8,7,-6,.,.,.,.
CCCCC(=O)Nc1ccc2oc(-c3cccnc3)nc2c1,3,1,-9,-2,-8,-3,.,.,.,.
CCc1ccc(S(=O)(=O)/N=C2\C=C(Nc3ccc(O)cc3)C(=O)c3ccccc32)cc1,16,-2,2,95*,-11,87*,87*,96*,5,>100
CCc1ccc(-c2cc3c(=O)n(CC(=O)NCCCN4CCN(CC)CC4)nc(C)n3n2)cc1,-16,-4,1,17,-10,3,.,.,.,.
COc1ccc(C2(c3ccc(OC)cc3)NC(=O)N(CC(=O)NC3CCS(=O)(=O)C3)C2=O)cc1 (configuration not stated),.,2,6,-5,.,.,.,.,.,.
Cn1c(=O)c2[nH]c(CN3CCN(Cc4ccccc4)CC3)nc2n(C)c1=O,-4,-3,14,0,-5,-4,.,.,.,.
